# UPR XBP1 act: activators of adaptive arm of unfolded protein response (XBP1); CHO-XBP1 luciferase reporter, IRE1-XBP1 UPR activation, luminescence; percent of tunicamycin response, DMSO as zero; 330,000 tested, 0.33% active; AID 463104; activation, % at 20 µM;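 active = versus positive control, 20 µM dose yields 30% or more activation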;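 also: 100% = tunicamycin at 10 µg/mL and 0% = DMSO only wells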
#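 Assay system: CHO-XBP1 luciferase reporter cells; Schedule: 6 h treatment, 37 °C; Detection: glow luminescence from Steady-Glo reagent; Benchmarks: high control tunicamycin 10 µg/mL final, low control DMSO vehicle only.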
# CHOP inh: CHOP inhibition in unfolded protein response; inhibition, % at 10 µM; 220,000 tested, 3.8% active; CHO-K1 CHOP-promoter luciferase, tunicamycin-induced, 15-18 h; AID 2732;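 active = compounds that reduced the stress-induced luciferase reporter signal by more than about 70% of percent inhibition, limit read from the data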;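 also: 0% = tunicamycin plus vehicle and 100% = wells without tunicamycin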
# TLR4 MyD88 comp: blocks binding of human TLR4 to MyD88; O00206+Q99836; HeLa CL3-4 TLR4/MyD88 BLA complementation, FRET ratio; inhibition, % at 8.4 µM; 200,000 tested, 0.18% active; AID 861; in the data active = inhibition above about 25%;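 also: 0% = vehicle and 100% = reference inhibitor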
# TLR9-MyD88 inh: TLR9-MyD88 interaction inhibition; Q9NR96+Q99836; CHO BLA complementation TLR9-MyD88, CCF4 FRET ratio; inhibition, % at 4.98 µM; 340,000 tested, 0.21% active; AID 504734;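 active = inhibition above the mean over all tested compounds plus 3 SD, cut at about 21% in these data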;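 also: 0% = DMSO only wells and 100% = clavulanate BLA inhibitor control wells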
# NOD2 RIPK2 PPI: NOD2-RIPK2 protein interaction inhibition. 360,000 tested, 0.38% active. O43353. CHO BLA complementation NOD2-RIPK2, CCF4 ratio. inhibition, % at 4.98 µM; in the data active = inhibition above about 21%;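 also: 0% = vehicle only and 100% = reference blocker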
# Target sequence (O43353 whole entry, looked up): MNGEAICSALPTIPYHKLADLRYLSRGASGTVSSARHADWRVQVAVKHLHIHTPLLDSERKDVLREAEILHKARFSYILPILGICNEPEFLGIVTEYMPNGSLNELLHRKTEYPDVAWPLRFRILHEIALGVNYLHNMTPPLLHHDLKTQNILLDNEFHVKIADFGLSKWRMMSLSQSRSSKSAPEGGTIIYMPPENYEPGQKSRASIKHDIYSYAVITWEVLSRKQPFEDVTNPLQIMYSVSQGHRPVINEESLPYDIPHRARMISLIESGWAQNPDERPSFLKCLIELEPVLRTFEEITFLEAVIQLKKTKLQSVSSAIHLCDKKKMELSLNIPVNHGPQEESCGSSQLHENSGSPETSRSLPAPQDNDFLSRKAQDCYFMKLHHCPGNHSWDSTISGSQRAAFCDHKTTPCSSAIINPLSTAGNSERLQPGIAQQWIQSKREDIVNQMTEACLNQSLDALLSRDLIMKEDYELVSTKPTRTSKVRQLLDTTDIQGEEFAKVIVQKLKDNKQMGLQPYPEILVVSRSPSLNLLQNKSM
# UPR CHOP act: apoptotic UPR (CHOP) activation; activation, % at 10 µM; CHO-CHOP luciferase reporter, luminescence; percent of tunicamycin response over DMSO baseline; 330,000 tested, 0.34% active; AID 449763;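 active = at 10 µM dose, activation of 40% or more, normalized to positive control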;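 also: 100% = tunicamycin at 10 µg/mL and 0% = DMSO alone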
#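 Test system: CHO CHOP reporter cells. Input: 500 CHO-CHOP cells per well. Medium: F12 with 10% FBS. Technique: luciferase luminescence. Measure: percent activation relative to tunicamycin control. Dosing: 10 µM compound, 0.5% DMSO. Timing: 16-18 h cell attachment, then 6 h compound exposure, 37 °C.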
# Numbers without * were called inactive; nt = not tested or not shown. Many of the other results were omitted from the sample, so hits are more common in it than they were.
SMILES,UPR XBP1 act,CHOP inh,TLR4 MyD88 comp,TLR9-MyD88 inh,NOD2 RIPK2 PPI,UPR CHOP act
O=c1cc2c(nn1Cc1c(Cl)cccc1Cl)-c1ccccc1CC2,2.4,84.5*,-0.4,-11.9,-4.3,6.0
COC(=O)c1ccc(N2CCN(C(=O)C3CC3)CC2)c([N+](=O)[O-])c1,4.9,nt,nt,-4.8,0.2,1.4
CCOc1ccc(/C=N/NC(=O)NC23CC4CC(CC(C4)C2)C3)cc1O,7.3,nt,nt,-2.7,-1.4,2.2
COc1ccc(C(C(=O)NC2CCCC2)n2c(Cc3cc(F)cc(F)c3)nc3ccccc32)cc1 (stereo not drawn),nt,nt,nt,nt,-0.3,nt
Cc1ccc(-c2csc3nc4cc(C(N)=O)ccc4c(=O)n23)cc1,3.0,19.5,nt,3.8,-0.5,1.8
CCCn1c(CN(Cc2ccccc2)Cc2ccccc2)nc2c1c(=O)n(C)c(=O)n2C,-1.5,92.4*,-1.5,6.1,-9.2,0.8
CNC(=O)c1nn(C)c(=O)[nH]c1=O,nt,nt,nt,3.5,1.2,nt
O=c1c2ccccc2[nH]c(=S)n1C1CCCCC1,5.0,40.3,-5.2,8.6,-8.0,-2.6
C(=C\c1ccccc1)/CN1CCN(c2ncnc3c2oc2ccccc23)CC1,-0.1,94.0*,9.1,-7.2,-15.2,2.0
O=C(COc1cccc(Cl)c1)N/N=C\c1cc2ccccc2nc1Cl,3.8,77.6*,-25.4,-1.9,-8.0,1.0
CSc1ccc(Cl)c(C(=O)OCC(=O)N2CCN(C(=O)c3ccco3)CC2)c1,-1.9,nt,nt,7.0,-6.3,-1.8
Cc1ccc(-n2c(N)c(C(=O)Nc3c(C)n(C)n(-c4ccccc4)c3=O)c3nc4ccccc4nc32)cc1C,-0.4,91.3*,-4.4,nt,nt,8.1
Cc1cc(C(=O)COC(=O)Cc2n[nH]c(=O)c3ccccc23)c(C)n1-c1ccc2c(c1)OCO2,-1.4,84.6*,-6.8,3.0,-2.8,0.3
Cc1ccc(NC2=C/C(=N/S(=O)(=O)c3cccs3)c3ccccc3C2=O)cc1,-5.5,97.9*,2.3,-8.1,-10.8,-3.3
N#CCCn1cc(/C=N/O)c(-c2ccc(-c3ccccc3)cc2)n1,16.3,nt,7.4,-0.3,-3.2,2.2
CSc1ccccc1NC(=O)C1(C)CCN1C(=O)Cc1ccc(-c2ccccc2)cc1 (stereo not drawn),nt,nt,nt,nt,-10.7,nt
O=C(Cn1cccn1)N1CCCC(N2CCN(c3ccccc3F)CC2)C1 (stereo not drawn),-1.5,nt,nt,0.4,3.4,-0.3
CC(C)[C@H](NC(=O)N1CC(=O)Nc2ccccc21)C(=O)N[C@@H](C(=O)O)c1ccccc1,-4.2,nt,nt,-0.9,-2.0,-1.4
Cn1c(C(=O)N2CCN(c3cccc(C(F)(F)F)c3)CC2)cc2sccc21,-0.9,72.4*,-2.5,-1.8,-14.4,0.4
O=C(Cc1ccccc1F)Nc1nc(-c2cccnc2)cs1,1.2,80.6*,8.3,4.2,10.3,3.1
CCOC(=O)c1sc(Nc2ccc(C)cc2C)nc1C,1.7,92.9*,0.3,-11.4,1.7,1.7
COc1ccc(N(CC(=O)NCc2ccccc2)C(=O)Cn2nnc(-c3ccccc3F)n2)cc1OC,-1.2,12.6,-16.6,2.2,-4.2,-1.1
Cn1nc(-c2ccccn2)nc2c(=O)n(C)c(=O)nc1-2,-7.1,107.0*,nt,-3.0,-16.3,-5.3
COc1ccc(NC(C)=[N+](C)CCNS(=O)(=O)c2ccc(Cl)cc2)cc1,-5.0,nt,nt,-4.4,-4.4,0.4
C=CCn1c(C)cc(C(=O)COC(=O)CNC(=O)c2ccccc2)c1C,-7.6,87.3*,-11.1,-3.6,-11.1,-7.0
SMILES,UPR XBP1 act,CHOP inh,TLR4 MyD88 comp,TLR9-MyD88 inh,NOD2 RIPK2 PPI,UPR CHOP act
O=C(N/N=C1/CC(c2ccccc2)Oc2ccccc21)C1CC1 (stereo not drawn),3.8,93.0*,-8.4,1.8,-9.6,1.2
N/C(=N\OC(=O)COc1ccc2ccccc2c1)c1cccnc1,2.3,10.0,-8.9,-0.9,5.7,3.4
CCCCOC(=O)c1nc(Cl)c(Cl)c(N)c1Cl,-0.1,5.7,-5.5,-4.8,-9.5,4.4
Cc1c(C)n(CC(O)CNc2ccccc2)c2ccccc12 (stereo not drawn),-3.7,90.5*,-7.7,1.5,-2.9,0.3
C/C(=N\N=C(/N)SC1CC(=O)N(c2ccc(Cl)cc2)C1=O)c1cccs1 (stereo not drawn),-0.3,68.7,-9.5,1.9,-17.1,1.5
Oc1ccccc1-c1cc(-c2ccc(F)cc2)n[nH]1,1.4,nt,nt,1.6,-3.4,7.1
N#Cc1cc2cc3c(cc2nc1SCC(=O)OC1CCCCC1)OCO3,0.9,79.4*,-4.0,3.0,-0.3,-0.3
CSc1nc(N)c(C#N)c(-c2ccc(Cl)cc2)c1C#N,-1.4,35.8,-1.6,5.5,4.5,-3.7
CC(=O)N1c2ccc(Cl)cc2C2C=CCC2C1c1cccc2ccccc12 (stereo not drawn),nt,84.7*,8.3,-0.1,20.0,nt
Cc1occc1C(=O)N/N=C/c1ccc(OCc2ccccc2)cc1,2.2,71.2*,nt,3.7,5.0,2.4
CC(C)(C)C1CCC2(CC1)CC(=O)c1ccccc1O2 (stereo not drawn),-0.8,74.0*,nt,1.5,3.4,0.3
Cc1ccc(S(=O)(=O)ON2C(=O)c3ccccc3C2=O)c(C)c1,nt,93.6*,-17.4,-7.2,-11.4,nt
O=[N+]([O-])c1ccc(Nc2ccc(Cl)cc2)nc1,1.6,23.3,9.8,nt,14.6,0.8
CCC(C)NC(=O)c1cccc(OCc2c(C)noc2C)c1 (stereo not drawn),-1.4,0.9,3.6,8.3,-23.8,-1.3
CCOc1cc(C(=O)OCC(=O)Nc2cc(C)on2)ccc1OCC(C)C,-3.2,94.0*,2.7,-0.1,-3.2,0.3
CC(C)c1nc(N2CCN(C(=O)c3ccccc3)CC2)c(C#N)c2c1COC(C)(C)C2,0.1,91.0*,-8.9,1.2,-6.6,3.6
CC(=O)c1sc(NC(=O)c2ccc(F)cc2)nc1-c1ccccc1,5.2,75.2*,2.6,-1.2,2.8,5.5
Cc1cccc(OCCCC(=O)O)c1C,0.3,70.3*,17.9,8.3,-0.4,0.4
CCCCSc1nnc(CNC(=O)C23CC4CC(CC(C4)C2)C3)n1Cc1ccccc1,2.0,85.4*,-6.7,-2.3,13.5,-1.1
CC(=O)Nc1ccc(S(=O)(=O)N(C)c2ccc(OCC(=O)OCC(=O)NCc3ccco3)cc2)cc1,-0.7,-4.0,nt,-2.2,6.7,4.0
Clc1ccc(OCc2nc(-c3ccncc3)no2)c(Cl)c1,4.4,82.7*,4.9,0.1,0.7,1.7
